Reference: ChEMBL document CHEMBL2385018, “Microwave assisted synthesis, cholinesterase enzymes inhibitory activities and molecular docking studies of new pyridopyrimidine derivatives” (Bioorg Med Chem, 2013)

Key:
[1] = Selectivity ratio of IC50 for electric eel AChE to IC50 for equine serum BuChE
[2] = Selectivity ratio of IC50 for equine serum BuChE to IC50 for electric eel AChE
[3] = molecular target: Cholinesterase (Equus caballus) (UniProt P81908); assay: Selectivity ratio of Galanthamine IC50 to compound IC50 for equine BChE
Cholinesterase (Equus caballus), sequence (P81908 whole entry): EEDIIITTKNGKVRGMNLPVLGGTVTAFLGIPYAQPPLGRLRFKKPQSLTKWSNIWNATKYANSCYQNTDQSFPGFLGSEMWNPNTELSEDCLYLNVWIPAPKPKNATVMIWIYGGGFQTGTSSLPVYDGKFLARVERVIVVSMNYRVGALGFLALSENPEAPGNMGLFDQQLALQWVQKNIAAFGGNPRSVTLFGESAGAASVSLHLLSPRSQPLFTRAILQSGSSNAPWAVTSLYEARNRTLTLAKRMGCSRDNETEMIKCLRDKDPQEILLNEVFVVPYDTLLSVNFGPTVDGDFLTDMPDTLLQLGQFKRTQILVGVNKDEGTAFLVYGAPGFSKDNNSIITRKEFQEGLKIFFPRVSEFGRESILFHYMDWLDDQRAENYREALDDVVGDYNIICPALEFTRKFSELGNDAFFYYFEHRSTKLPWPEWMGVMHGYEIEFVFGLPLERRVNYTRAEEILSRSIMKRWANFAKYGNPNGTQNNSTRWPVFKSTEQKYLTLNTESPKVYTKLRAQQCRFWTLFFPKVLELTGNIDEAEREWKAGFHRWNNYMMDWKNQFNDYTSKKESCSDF

[4] = molecular target: Acetylcholinesterase (Electrophorus electricus, UniProt O42275); assay: Inhibition of electric eel AChE using […] as substrate incubated for 15 mins prior to substrate addition measured after 30 mins by Ellman's method
Acetylcholinesterase, sequence (O42275 whole entry): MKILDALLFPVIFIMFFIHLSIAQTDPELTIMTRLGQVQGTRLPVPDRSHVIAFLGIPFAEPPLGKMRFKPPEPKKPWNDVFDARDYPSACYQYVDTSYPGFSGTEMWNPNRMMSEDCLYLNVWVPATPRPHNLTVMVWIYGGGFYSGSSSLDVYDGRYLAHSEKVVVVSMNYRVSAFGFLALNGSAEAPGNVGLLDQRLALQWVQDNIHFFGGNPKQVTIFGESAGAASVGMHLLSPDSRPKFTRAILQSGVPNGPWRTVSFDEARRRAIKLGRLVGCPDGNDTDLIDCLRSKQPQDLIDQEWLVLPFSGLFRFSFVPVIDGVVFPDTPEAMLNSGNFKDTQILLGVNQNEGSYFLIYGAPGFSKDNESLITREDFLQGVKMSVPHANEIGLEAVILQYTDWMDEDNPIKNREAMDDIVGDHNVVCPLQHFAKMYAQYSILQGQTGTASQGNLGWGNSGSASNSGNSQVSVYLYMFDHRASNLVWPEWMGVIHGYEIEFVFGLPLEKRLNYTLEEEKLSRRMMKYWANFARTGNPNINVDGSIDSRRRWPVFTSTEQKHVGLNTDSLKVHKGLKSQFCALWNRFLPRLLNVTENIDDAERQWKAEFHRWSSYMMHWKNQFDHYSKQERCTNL

[5] = molecular target: Cholinesterase (Equus caballus, UniProt P81908); assay: Inhibition of equine serum BuChE using S-butyrylthiocholine chloride as substrate incubated for 15 mins prior to substrate addition measured after 30 mins by Ellman's method
Cholinesterase, sequence (P81908 whole entry): as the sequence (P81908 whole entry) above
Procedure, shortened: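 Modified Ellman method in 0.1 M sodium phosphate buffer, pH 8. Samples were dissolved in DMSO (1 mg/mL stock; 1% DMSO final). Equine serum BChE was preincubated with sample for 15 min at 25 °C. DTNB (10 mM stock) and S-butyrylthiocholine chloride were then added, and absorbance was read at 412 nm after 30 min. Triplicate, blank-corrected, % inhibition versus control.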

Structure (SMILES)	Ratio IC50 [1]	Ratio IC50 [2]	Ratio IC50 [3]	IC50 [4]	IC50 [5]
S=C1NC2=C(CNC/C2=C\c2ccccc2Cl)C(c2ccccc2Cl)N1 (stereo not given)	11.1	0.09	2	32.4 µM	2.91 µM
Fc1ccc(/C=C2\CNCC3=C2NC(=S)NC3c2ccc(F)cc2)cc1 (stereo not given)	1.29	0.77	2	37.2 µM	28.8 µM
O=C1NC2=C(CNC/C2=C\c2ccc(Cl)cc2Cl)C(c2ccc(Cl)cc2Cl)N1 (stereo not given)	1.26	0.79	2	29.9 µM	23.5 µM
O=C1NC2=C(CNC/C2=C\c2cccc3ccccc23)C(c2cccc3ccccc23)N1 (stereo not given)	2.44	0.41	2	13.2 µM	5.39 µM
O=C1NC2=C(CNC/C2=C\c2ccc(F)cc2)C(c2ccc(F)cc2)N1 (stereo not given)	2.34	0.43	2	44.2 µM	18.9 µM
S=C1NC2=C(CNC/C2=C\c2ccccc2)C(c2ccccc2)N1 (stereo not given)	5.09	0.2	2	19.3 µM	3.78 µM
S=C1NC2=C(CNC/C2=C\c2cccc3ccccc23)C(c2cccc3ccccc23)N1 (stereo not given)	0.25	4.07	2	1.37 µM	5.58 µM
Fc1ccccc1/C=C1\CNCC2=C1NC(=S)NC2c1ccccc1F (stereo not given)	6.21	0.16	2	40.4 µM	6.5 µM
Cc1ccc(/C=C2\CNCC3=C2NC(=S)NC3c2ccc(C)cc2)cc1 (stereo not given)	5.95	0.17	2	37.5 µM	6.27 µM
O=C1NC2=C(CNC/C2=C\c2ccccc2F)C(c2ccccc2F)N1 (stereo not given)	5.61	0.18	2	18.6 µM	3.31 µM
O=C1NC2=C(CNC/C2=C\c2cccc([N+](=O)[O-])c2)C(c2cccc([N+](=O)[O-])c2)N1 (stereo not given)	2.73	0.37	2	28.3 µM	10.3 µM
COc1ccccc1/C=C1\CNCC2=C1NC(=S)NC2c1ccccc1OC (stereo not given)	0.67	1.47	16	0.8 µM	1.18 µM
S=C1NC2=C(CNC/C2=C\c2ccc(Cl)cc2Cl)C(c2ccc(Cl)cc2Cl)N1 (stereo not given)	0.67	1.5	2	26.3 µM	49.8 µM
O=C1NC2=C(CNC/C2=C\c2ccc(Cl)cc2)C(c2ccc(Cl)cc2)N1 (stereo not given)	2.2	0.45	2	36.8 µM	16.7 µM
O=[N+]([O-])c1cccc(/C=C2\CNCC3=C2NC(=S)NC3c2cccc([N+](=O)[O-])c2)c1 (stereo not given)	4.25	0.24	2	34.3 µM	8.09 µM
Cc1ccccc1/C=C1\CNCC2=C1NC(=S)NC2c1ccccc1C (stereo not given)	12.9	0.08	2	39.7 µM	3.07 µM
O=C1NC2=C(CNC/C2=C\c2ccccc2Cl)C(c2ccccc2Cl)N1 (stereo not given)	9.57	0.1	2	24.1 µM	2.51 µM
O=C1NC2=C(CNC/C2=C\c2ccccc2)C(c2ccccc2)N1 (stereo not given)	24	0.04	2	68.7 µM	2.86 µM
Cc1ccccc1/C=C1\CNCC2=C1NC(=O)NC2c1ccccc1C (stereo not given)	7.74	0.13	2	40.4 µM	5.22 µM
S=C1NC2=C(CNC/C2=C\c2ccc(Cl)cc2)C(c2ccc(Cl)cc2)N1 (stereo not given)	0.35	2.78	2	2.25 µM	6.26 µM
S=C1NC2=C(CNC/C2=C\c2ccc(Br)cc2)C(c2ccc(Br)cc2)N1 (stereo not given)	7.2	0.14	12	11.9 µM	1.65 µM
COc1ccccc1/C=C1\CNCC2=C1NC(=O)NC2c1ccccc1OC (stereo not given)	3.75	0.27	2	40.2 µM	10.7 µM
Cc1ccc(/C=C2\CNCC3=C2NC(=O)NC3c2ccc(C)cc2)cc1 (stereo not given)	6.56	0.15	2	46.5 µM	7.09 µM
O=C1NC2=C(CNC/C2=C\c2ccc(Br)cc2)C(c2ccc(Br)cc2)N1 (stereo not given)	2.54	0.39	2	15.9 µM	6.22 µM
